Activity calls are given as the source filed them. The rule behind the calls is not given here.
Columns and labels:
[1] = target: T1, Peroxisome proliferator-activated receptor alpha (Homo sapiens) (UniProt Q07869); test: Transactivation of human GAL4-fused PPARalpha LBD expressed in human HepG2 cells at 1 uM after 24 hrs by dual renilla-luciferase reporter gene assay relative to fenofibrate; type: cell-based
T1 sequence (whole entry): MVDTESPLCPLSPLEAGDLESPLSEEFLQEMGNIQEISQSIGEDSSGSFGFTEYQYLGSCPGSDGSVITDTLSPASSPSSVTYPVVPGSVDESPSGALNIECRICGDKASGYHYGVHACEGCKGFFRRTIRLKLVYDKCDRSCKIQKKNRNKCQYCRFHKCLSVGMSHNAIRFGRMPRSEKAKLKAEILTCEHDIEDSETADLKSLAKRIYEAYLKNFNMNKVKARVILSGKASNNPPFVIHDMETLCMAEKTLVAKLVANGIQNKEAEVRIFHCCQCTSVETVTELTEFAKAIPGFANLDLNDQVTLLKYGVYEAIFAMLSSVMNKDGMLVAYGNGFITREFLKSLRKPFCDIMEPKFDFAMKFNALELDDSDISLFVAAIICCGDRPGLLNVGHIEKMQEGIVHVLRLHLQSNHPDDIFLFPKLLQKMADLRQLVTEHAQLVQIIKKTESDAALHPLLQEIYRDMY
Summary of the method: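 HepG2 cells cotransfected with 4xUAS-tk-luc and pBIND-hPPARα. Cells treated 24 h with compound at 1 μM final; fenofibrate 10 μM served as reference and 0.1% DMSO as vehicle. Read-out by reporter gene luciferase assay.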

[2] = target: T2, Peroxisome proliferator-activated receptor alpha (Homo sapiens, UniProt Q07869); test: Transactivation of human GAL4-fused PPARalpha LBD expressed in human HepG2 cells after 24 hrs by renilla luciferase reporter gene assay; type: cell-based
T2 sequence (Q07869 whole entry): T1 sequence (whole entry)

[3] = Solubility of the compound in pH 7.4 PBS at 100 uM incubated for 10 mins under shaking condition by HPLC analysis; type: physicochemical
Summary of the method: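 Aqueous solubility determined in PBS, pH 7.4; reported in μM.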

[4] = Apparent permeability from apical to basolateral side in human Caco2 cells at 25 uM measured up to 2 hrs by LC/MS/MS analysis; type: ADME, cell-based; conditions: Caco-2
Summary of the method: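 Caco-2 monolayers; permeability measured apical-to-basolateral (A–B) at 25 μM compound, reported as ×10⁻⁶ cm/s.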

[5] = Protein binding in human plasma at 20 uM after 5 hrs by LC/MS/MS analysis; type: ADME, cell-free; conditions: 5 h, 20 µM
Summary of the method: (§1)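 Compound at 20 μM incubated with plasma at 37°C for 5 h; percent bound to protein determined. Final DMSO 0.2%.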

[6] = Protein binding in rat plasma at 20 uM after 5 hrs by LC/MS/MS analysis; type: ADME, cell-free; conditions: 5 h, 20 µM; summary of the method: as §1
[7] = Metabolic stability in human liver microsomes assessed as parent compound remaining at 0.5 uM after 60 mins in presence of NADPH by LC/MS/MS analysis; type: ADME, Microsome; conditions: microsomes, 1 h, 0.5 µM
Summary of the method: (§2)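 Compound at 0.5 μM incubated with liver microsomes at 37°C for 1 h; result given as percent remaining. Final DMSO 0.2%.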

[8] = Metabolic stability in rat liver microsomes assessed as parent compound remaining at 0.5 uM after 60 mins in presence of NADPH by LC/MS/MS analysis; type: ADME, Microsome; conditions: microsomes, 1 h, 0.5 µM; summary of the method: as §2
[9] = target: Peroxisome proliferator-activated receptor alpha (Homo sapiens) (UniProt Q07869); test: Displacement of fluormone pan-PPAR green from GST-tagged human PPARalpha ligand binding domain after 3 hrs by TR-FRET assay
[10] = target: T1, Peroxisome proliferator-activated receptor alpha (Homo sapiens); test: Transactivation of human […] PPARalpha LBD expressed in human HepG2 cells at 1 uM by renilla luciferase reporter gene assay relative to control; type: cell-based

| Compound | activation relative to fenofibrate [1] | EC50 [2] | also measured |
| --- | --- | --- | --- |
| Cc1cc(C(=O)O)c2c(C3CC3)nn(-c3ccc(Cl)cc3)c2n1 | 24.6 | – | – |
| O=C(O)c1cc(C2CC2)nc2c1c(C1CCC1)nn2-c1ccc(Cl)cc1 | 88.3 | – | – |
| CCc1cc(C(=O)O)c2c(C(CC)CC)nn(-c3ccc(Cl)cc3)c2n1 | 213 | 1240 nM | – |
| CCc1cc(C(=O)O)c2c(C(CC)CC)nn(-c3ccc(F)cc3)c2n1 | 250 | 1530 nM | – |
| Cc1cc(C(=O)O)c2c(C(C)C)nn(-c3ccc(Br)cc3)c2n1 | 85.2 | > 4010 nM | – |
| CCc1cc(C(=O)O)c2c(C(C)C)nn(-c3ccc(Cl)cn3)c2n1 | 16.2 | – | – |
| Cc1cc(C(=O)O)c2c(C(C)C)nn(-c3ccc(F)cc3)c2n1 | 79.2 | 2060 nM | – |
| CCc1cc(C(=O)O)c2c(C(C)C)nn(-c3cccc(Cl)c3)c2n1 | 192 | > 2270 nM | – |
| CCc1cc(C(=O)O)c2c(C(C)C)nn(-c3ccc(I)cc3)c2n1 | 111 | 1760 nM | – |
| Cc1cc(C(=O)O)c2c(C(C)(C)C)nn(-c3cccc(Cl)c3)c2n1 | 5.75 | – | – |
| Cc1cc(C(=O)O)c2c(C(C)C)nn(-c3cccc(Cl)c3)c2n1 | 96.7 | – | – |
| CC(C)c1nn(-c2ccc(Cl)cc2)c2nc(C3CC3)cc(C(=O)O)c12 | 114 | > 2740 nM | – |
| Cc1cc(C(=O)O)c2c(C(C)C)nn(-c3ccc(C(F)(F)F)cc3)c2n1 | 26 | – | – |
| CCc1cc(C(=O)O)c2c(C3CCCC3)nn(-c3ccc(Cl)cc3)c2n1 | 78.2 | – | – |
| CCC(Cc1cc(C)nc2c1c(C(C)C)nn2-c1ccc(F)cc1)C(=O)O (stereo not drawn) | 1.53 | – | – |
| Cc1cc(C(=O)[O-])c2c(C(C)C)nn(-c3ccc(Cl)cc3)c2n1.[Na+] | – | – | solubility at 10 min, 100 µM [3]: > 95 µM; Papp A→B at 2 h, 25 µM [4]: 22.5 ×10⁻⁶ cm/s; PPB [5]: 99.7%; PPB [6]: 98.9%; Stability [7]: 91%; Stability [8]: 92% |
| Cc1cc(C(=O)O)c2c(C(C)(C)C)nn(-c3ccc(Cl)cc3)c2n1 | 2.26 | – | inhibition [9]: inactive |
| Cc1cc(C(=O)O)c2c(C(C)C)nn(-c3ccc(Cl)c(Cl)c3)c2n1 | 51 | – | – |

| Compound | activation relative to fenofibrate [1] | EC50 [2] | also measured |
| --- | --- | --- | --- |
| CC(C)(Sc1ccc(CCN(CCCCC2CCCCC2)C(=O)NC2CCCCC2)cc1)C(=O)O | 200 | – | – |
| Cc1cc(C(=O)O)c2c(C(C)C)nn(-c3ccc(I)cc3)c2n1 | 111 | 2410 nM | – |
| CC(C)c1nn(-c2ccc(Cl)cc2)c2nc(-c3ccccc3)cc(C(=O)O)c12 | 243 | 1800 nM | – |
| CCc1cc(C(=O)O)c2c(C(C)C)nn(-c3ccc(Br)cc3)c2n1 | 251 | 1230 nM | – |
| CCC(C)c1nn(-c2ccc(Cl)cc2)c2nc(C)cc(C(=O)O)c12 (stereo not drawn) | 176 | 680 nM | – |
| O=C(O)c1cc(C2CC2)nc2c1c(C1CCCC1)nn2-c1ccc(Cl)cc1 | 76.8 | – | – |
| CCc1cc(C(=O)O)c2c(C(C)C)nn(-c3ccc(Cl)cc3)c2n1 | 196 | 1390 nM | – |
| Cc1cc(C(=O)O)c2c(C)nn(-c3ccccc3)c2n1 | 13.6 | – | – |
| Cc1cc(C(=O)O)c2c(C(C)C)nn(-c3cccc(OCc4ccccc4)c3)c2n1 | 47.4 | – | – |
| CCC(CC)c1nn(-c2ccc(Cl)cc2)c2nc(C)cc(C(=O)O)c12 | 183 | > 3570 nM | – |
| CC(C)c1nn(-c2ccc(F)cc2)c2nc(C3CC3)cc(C(=O)O)c12 | – | – | fold change (FC) [10]: 151 |
| CC(C)c1nn(-c2ccc(F)cc2)c2ncc(C(=O)O)c(Cl)c12 | 6.21 | – | – |
| CCC(C)c1nn(-c2ccc(Cl)cc2)c2nc(C3CC3)cc(C(=O)O)c12 (stereo not drawn) | 224 | 460 nM | – |
| CCC(CC)c1nn(-c2ccc(F)cc2)c2nc(C)cc(C(=O)O)c12 | 205 | 1450 nM | – |
| CC(C)c1nn(-c2cccc(Cl)c2)c2nc(C3CC3)cc(C(=O)O)c12 | 163 | > 1340 nM | – |
| CC(C)c1nn(-c2ccc(Br)cc2)c2nc(C3CC3)cc(C(=O)O)c12 | 199 | 1980 nM | – |
| Cc1cc(C(=O)O)c2c(C3CCCC3)nn(-c3ccc(Cl)cc3)c2n1 | 64.8 | – | – |
